pIC50, pKi: −log10 of the molar value. Calls of active or inactive are those of the source. No cut-off for these calls is given here.
Experiments:
A549 [1] = assay: Antiinflammatory activity in human A549 cells assessed as reduction in TNFalpha-induced IL8 production at 2.5 uM after 24 hrs by ELISA; format: functional, cell-based
In short: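 A549 cells (ATCC) grown in RPMI 1640 with 10% FBS and penicillin/streptomycin at 37 °C, 5% CO2. Seeded and grown 16 h, then held 16 h in FBS-free medium. Treated with compound with or without TNF-α for 24 h. IL-8 measured by ELISA at 450 nm and expressed as % of the TNF-α-alone control. Means ± SD of three independent experiments.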

A549 [2] = assay: Cytotoxicity against human A549 cells assessed as effect on cell viability at 2.5 uM after 24 hrs by CCK8 assay; format: cell-based; details: a549, 24 h
In short: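 A549 cells in RPMI 1640 with 10% FBS were seeded at about 1 × 10^4 cells/well and grown 16 h, then switched to FBS-free medium for 16 h. Compound added with or without TNF-α for 24 h. Viability measured in triplicate by CCK-8 absorbance and expressed as % of the negative control.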

Neutrophil elastase [3] = biological target: T1, Neutrophil elastase (Homo sapiens, UniProt P08246); assay: Inhibition of human neutrophil elastase using MeOSuc-AAPV-pNA as substrate measured after 30 mins by spectrometric method
T1 sequence (P08246 whole entry): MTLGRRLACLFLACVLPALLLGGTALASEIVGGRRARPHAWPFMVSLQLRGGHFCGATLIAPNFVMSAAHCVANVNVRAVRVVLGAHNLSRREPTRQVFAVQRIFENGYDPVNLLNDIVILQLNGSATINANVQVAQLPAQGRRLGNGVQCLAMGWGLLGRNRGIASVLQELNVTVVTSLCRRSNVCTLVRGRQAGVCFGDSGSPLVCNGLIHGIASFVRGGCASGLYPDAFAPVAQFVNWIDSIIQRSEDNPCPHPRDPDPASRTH

Neutrophil elastase [4] = biological target: T1, Neutrophil elastase; assay: Noncompetitive inhibition of human neutrophil elastase using varying levels of MeOSuc-AAPV-pNA as substrate measured after 30 mins by double-reciprocal Lineweaver-Burk plot analysis

Row | Structure (SMILES) | Activity (A549 [1]) | Activity (A549 [2]) | pIC50 (Neutrophil elastase [3]) | pKi (Neutrophil elastase [4])
1 | COc1ccc([C@@H]2CC(=O)c3c(cc(O)c(C/C=C(\C)CCCC(C)(C)O)c3O)O2)cc1O | Active | Non-Toxic | – | –
2 | O=c1cc(-c2ccc(O)c(O)c2)oc2cc(O)cc(O)c12 [LUTEOLIN] | – | – | 4.90 | 5.00
3 | CC(C)(O)CCCC1(C)CCc2c(cc3c(c2O)C(=O)[C@H](O)[C@@H](c2ccc(O)c(O)c2)O3)O1 (some centres not stated) | Active | Non-Toxic | – | –
4 | CC(C)=CCC/C(C)=C/Cc1c(O)cc2c(c1O)C(=O)C[C@@H](c1ccc(O)c(O)c1)O2 [NYMPHAEOL A] | – | – | 4.64 | 4.80
5 | COc1cc([C@@H]2CC(=O)c3c(cc(O)c(C/C=C(\C)CCC=C(C)C)c3O)O2)cc(OC)c1O | – | – | 4.15 | –
6 | COc1cc([C@@H]2CC(=O)c3c(cc(O)c(C/C=C(\C)CCCC(C)(C)O)c3O)O2)cc(OC)c1O | Active | Non-Toxic | – | –
7 | COc1cc([C@@H]2CC(=O)c3c(cc4c(c3O)CCC(C)(CCCC(C)(C)O)O4)O2)cc(O)c1O (some centres not stated) | Active | Non-Toxic | – | –
8 | C=C(C)C(O)CC/C(C)=C/Cc1c(O)cc2c(c1O)C(=O)C[C@@H](c1cc(O)c(OC)c(O)c1)O2 (some centres not stated) | Active | Non-Toxic | – | –
9 | COc1cc([C@@H]2CC(=O)c3c(cc4c(c3O)CCC(C)(CCCC(C)(C)O)O4)O2)cc(OC)c1O (some centres not stated) | – | – | < 4.00 | –
10 | O=c1cc(-c2ccc(O)cc2)oc2cc(O)cc(O)c12 [APIGENIN] | – | – | 4.34 | 4.30
11 | CC(C)(O)CCCC1(C)CCc2c(cc3c(c2O)C(=O)C[C@@H](c2ccc(O)cc2)O3)O1 (some centres not stated) | Active | Non-Toxic | < 4.00 | –
12 | COc1ccc([C@@H]2CC(=O)c3c(cc4c(c3O)CCC(C)(CCCC(C)(C)O)O4)O2)cc1O (some centres not stated) | – | – | < 4.00 | –

Source: ChEMBL document CHEMBL4130463, “Potential Anti-inflammatory Effects of the Fruits of Paulownia tomentosa” (J Nat Prod, 2017)
